# Assay results from ChEMBL document CHEMBL4689842, “EUbOPEN Chemogenomics Library wave 1” (2021).
# “And” between values parts separate entries of the source, which are not always exact repeats. Identical values can stand only once.
# How the values were obtained:
# Assay type in all cases: toxicity, cell-based
# [1] = test system: HEK-293T; assay: Multiplex assay against HEK293T; conditions: human, 1 µM, compound concentration 1 uM;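 as to Population Tubulin-Different-Phenotype (%): share of the cells with healthy nuclei that show this phenotype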
# Method in brief: (§1)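 Phenotypes for tubulin, mitochondrial mass and membrane permeability are expressed as per cents of healthy-nucleus cells. Cells were stained live at seeding with Hoechst33342, BioTracker Green Microtubule Cytoskeleton Dye, MitoTracker Red and Annexin V Alexa Fluor 680, then imaged after compound addition on a CQ1 microscope at 37°C and 5% CO2. Machine-learning gating in CellPathfinder separated Hoechst high-intensity objects from normal cells, divided normal cells by nuclear state (healthy, pyknosed, fragmented) and divided pyknosed cells into mitotic or apoptotic.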
# [2] = test system: HEK-293T; assay: Incucyte cell viability with HEK293T; conditions: human, 10 µM, compound concentration 10 uM; also: filed as whole numbers so only -1 and 0 and 1 occur
# [3] = test system: U2OS; assay: Incucyte cell viability with U2OS; conditions: human, 10 µM, compound concentration 10 uM; also: filed as whole numbers so only -1 and 0 and 1 occur
# [4] = test system: U2OS; assay: Multiplex assay against U2OS; conditions: human, 1 µM, compound concentration 1 uM; method in brief: as §1
# [5] = test system: Fibroblast; assay: Incucyte cell viability with human fibroblast; conditions: 10 µM, compound concentration 10 uM; also: filed as whole numbers so only -1 and 0 and 1 occur
# [6] = test system: Fibroblast; assay: Multiplex assay against human fibroblast; conditions: 1 µM, compound concentration 1 uM; method in brief: as §1
# [7] = 0 h, replicate number 1, timepoint 0 hours
# [8] = 6 h, replicate number 1, timepoint 6 hours
# [9] = 12 h, replicate number 1, timepoint 12 hours
# [10] = 18 h, replicate number 1, timepoint 18 hours
# [11] = 24 h, replicate number 1, timepoint 24 hours
# [12] = 12 h, replicate number 2, timepoint 12 hours
structure (smiles),measurement,setting,value
CC[C@@H]1C(=O)N(C)c2cnc(Nc3ccc(C(=O)N[C@H]4CC[C@H](N5CCN(CC6CC6)CC5)CC4)cc3OC)nc2N1C(C)C [VOLASERTIB],Population Apoptotic (%),"[1]; 12 h, replicate 1",44% and 18%
same,Population Fragmented Nuclei (%),"[1]; 12 h, replicate 1",29% and 10%
same,Population Healthy Nuclei (%),"[1]; 12 h, replicate 1",31% and 58%
same,Population Hoechst High Intensity Objects (%),"[1]; 12 h, replicate 1",18% and 13%
same,Population Membrane Permeable-Phenotype (%),"[1]; 12 h, replicate 1",15% and 21%
same,Population Mitotic Cells (%),"[1]; 12 h, replicate 1",55% and 81%
same,Population Normal (%),"[1]; 12 h, replicate 1",81% and 86%
same,Population Pyknosed Nuclei (%),"[1]; 12 h, replicate 1",38% and 30%
same,Population Tubulin-Different-Phenotype (%),"[1]; 12 h, replicate 1",77% and 61%
same,Total Cell Count,"[1]; 12 h, replicate 1",539 and 544
same,Population Fragmented Nuclei (%),"[1]; 12 h, replicate 2",3%
same,Population Healthy Nuclei (%),"[1]; 12 h, replicate 2",76%
same,Population Hoechst High Intensity Objects (%),"[1]; 12 h, replicate 2",2% and 5%
same,Population Membrane Permeable-Phenotype (%),"[1]; 12 h, replicate 2",18% and 12%
same,Population Mitochondria Different-Phenotype (%),"[1]; 12 h, replicate 2",31% and 62%
same,Population Mitotic Cells (%),"[1]; 12 h, replicate 2",93% and 80%
same,Population Normal (%),"[1]; 12 h, replicate 2",97% and 94%
same,Population Pyknosed Nuclei (%),"[1]; 12 h, replicate 2",19%
same,Population Tubulin-Different-Phenotype (%),"[1]; 12 h, replicate 2",87% and 96%
same,Total Cell Count,"[1]; 12 h, replicate 2",982 and 1003
same,Population Healthy Nuclei (%),"[1]; 24 h, replicate 1",30% and 54%
same,Population Hoechst High Intensity Objects (%),"[1]; 24 h, replicate 1",21% and 9%
same,Population Membrane Permeable-Phenotype (%),"[1]; 24 h, replicate 1",9% and 11%
same,Population Mitotic Cells (%),"[1]; 24 h, replicate 1",53% and 84%
same,Population Normal (%),"[1]; 24 h, replicate 1",78% and 90%
same,Population Pyknosed Nuclei (%),"[1]; 24 h, replicate 1",36% and 34%
same,Population Tubulin-Different-Phenotype (%),"[1]; 24 h, replicate 1",77% and 76%
same,Total Cell Count,"[1]; 24 h, replicate 1",579 and 547
same,Population Apoptotic (%),"[1]; 24 h, replicate 2",6% and 12%
same,Population Fragmented Nuclei (%),"[1]; 24 h, replicate 2",3% and 7%
same,Population Healthy Nuclei (%),"[1]; 24 h, replicate 2",47% and 61%
same,Population Hoechst High Intensity Objects (%),"[1]; 24 h, replicate 2",3% and 6%
same,Population Membrane Permeable-Phenotype (%),"[1]; 24 h, replicate 2",7% and 10%
same,Population Mitochondria Different-Phenotype (%),"[1]; 24 h, replicate 2",28% and 53%
same,Population Mitotic Cells (%),"[1]; 24 h, replicate 2",93% and 87%
same,Population Normal (%),"[1]; 24 h, replicate 2",96% and 93%
same,Population Pyknosed Nuclei (%),"[1]; 24 h, replicate 2",48% and 30%
same,Population Tubulin-Different-Phenotype (%),"[1]; 24 h, replicate 2",91% and 83%
same,Total Cell Count,"[1]; 24 h, replicate 2",956 and 1101
same,Growth Rate,[2]; [7],0
same,Growth Rate,[2]; [8],0
same,Growth Rate,[2]; [9],0
same,Growth Rate,[2]; [10],0
same,Growth Rate,[2]; [11],0
same,Growth Rate,"[3]; 0 h, replicate number 2, timepoint 0 hours",0
same,Growth Rate,[3]; [8],1
same,Growth Rate,[3]; [9],0
same,Growth Rate,[3]; [12],1
same,Growth Rate,[3]; [10],0
same,Growth Rate,[3]; [11],0
same,Population Apoptotic (%),"[4]; 12 h, replicate 1",60% and 78%
same,Population Fragmented Nuclei (%),"[4]; 12 h, replicate 1",8% and 12%
same,Population Healthy Nuclei (%),"[4]; 12 h, replicate 1",81% and 61%
same,Population Hoechst High Intensity Objects (%),"[4]; 12 h, replicate 1",4% and 3%
same,Population Membrane Permeable-Phenotype (%),"[4]; 12 h, replicate 1",46% and 31%
same,Population Mitochondria Different-Phenotype (%),"[4]; 12 h, replicate 1",32% and 71%
same,Population Mitotic Cells (%),"[4]; 12 h, replicate 1",40% and 21%
same,Population Normal (%),"[4]; 12 h, replicate 1",95% and 96%
same,Population Pyknosed Nuclei (%),"[4]; 12 h, replicate 1",10% and 25%
same,Population Tubulin-Different-Phenotype (%),"[4]; 12 h, replicate 1",88% and 100%
same,Total Cell Count,"[4]; 12 h, replicate 1",145 and 156
same,Population Apoptotic (%),"[4]; 12 h, replicate 2",75% and 76%
same,Population Fragmented Nuclei (%),"[4]; 12 h, replicate 2",11% and 18%
same,Population Healthy Nuclei (%),"[4]; 12 h, replicate 2",82% and 57%
same,Population Hoechst High Intensity Objects (%),"[4]; 12 h, replicate 2",21% and 7%
same,Population Membrane Permeable-Phenotype (%),"[4]; 12 h, replicate 2",30% and 61%
same,Population Mitochondria Different-Phenotype (%),"[4]; 12 h, replicate 2",46% and 96%
same,Population Mitotic Cells (%),"[4]; 12 h, replicate 2",25% and 24%
same,Population Normal (%),"[4]; 12 h, replicate 2",78% and 92%
same,Population Tubulin-Different-Phenotype (%),"[4]; 12 h, replicate 2",94%
same,Total Cell Count,"[4]; 12 h, replicate 2",110 and 80
same,Population Apoptotic (%),"[4]; 24 h, replicate 1",66% and 77%
same,Population Fragmented Nuclei (%),"[4]; 24 h, replicate 1",10%
same,Population Healthy Nuclei (%),"[4]; 24 h, replicate 1",76% and 58%
same,Population Hoechst High Intensity Objects (%),"[4]; 24 h, replicate 1",5%
same,Population Membrane Permeable-Phenotype (%),"[4]; 24 h, replicate 1",28% and 82%
same,Population Mitochondria Different-Phenotype (%),"[4]; 24 h, replicate 1",38% and 96%
same,Population Mitotic Cells (%),"[4]; 24 h, replicate 1",33% and 22%
same,Population Normal (%),"[4]; 24 h, replicate 1",94%
same,Population Pyknosed Nuclei (%),"[4]; 24 h, replicate 1",14% and 23%
same,Population Tubulin-Different-Phenotype (%),"[4]; 24 h, replicate 1",78%
same,Total Cell Count,"[4]; 24 h, replicate 1",159 and 158
same,Population Apoptotic (%),"[4]; 24 h, replicate 2",65% and 61%
same,Population Fragmented Nuclei (%),"[4]; 24 h, replicate 2",18% and 15%
same,Population Healthy Nuclei (%),"[4]; 24 h, replicate 2",48% and 67%
same,Population Hoechst High Intensity Objects (%),"[4]; 24 h, replicate 2",10% and 12%
same,Population Membrane Permeable-Phenotype (%),"[4]; 24 h, replicate 2",86%
same,Population Mitochondria Different-Phenotype (%),"[4]; 24 h, replicate 2",100% and 57%
same,Population Mitotic Cells (%),"[4]; 24 h, replicate 2",34% and 38%
same,Population Normal (%),"[4]; 24 h, replicate 2",89% and 87%
same,Population Pyknosed Nuclei (%),"[4]; 24 h, replicate 2",32% and 17%
same,Population Tubulin-Different-Phenotype (%),"[4]; 24 h, replicate 2",100% and 71%
same,Total Cell Count,"[4]; 24 h, replicate 2",83 and 123
same,Growth Rate,[5]; [7],0
same,Growth Rate,[5]; [9],0
same,Growth Rate,[5]; [12],1
same,Growth Rate,[5]; [10],0
same,Growth Rate,[5]; [11],0
same,Population Apoptotic (%),"[6]; 12 h, replicate 1",76% and 71%
same,Population Fragmented Nuclei (%),"[6]; 12 h, replicate 1",43% and 28%
same,Population Healthy Nuclei (%),"[6]; 12 h, replicate 1",42% and 54%
same,Population Hoechst High Intensity Objects (%),"[6]; 12 h, replicate 1",14% and 22%
same,Population Membrane Permeable-Phenotype (%),"[6]; 12 h, replicate 1",9% and 7%
same,Population Mitochondria Different-Phenotype (%),"[6]; 12 h, replicate 1",6% and 11%
same,Population Mitotic Cells (%),"[6]; 12 h, replicate 1",24% and 28%
same,Population Normal (%),"[6]; 12 h, replicate 1",85% and 77%
same,Population Pyknosed Nuclei (%),"[6]; 12 h, replicate 1",13% and 16%
same,Total Cell Count,"[6]; 12 h, replicate 1",213 and 342
same,Population Apoptotic (%),"[6]; 12 h, replicate 2",53% and 50%
same,Population Fragmented Nuclei (%),"[6]; 12 h, replicate 2",48% and 67%
same,Population Healthy Nuclei (%),"[6]; 12 h, replicate 2",32% and 24%
same,Population Hoechst High Intensity Objects (%),"[6]; 12 h, replicate 2",36% and 43%
same,Population Membrane Permeable-Phenotype (%),"[6]; 12 h, replicate 2",17% and 16%
same,Population Mitochondria Different-Phenotype (%),"[6]; 12 h, replicate 2",26% and 33%
same,Population Mitotic Cells (%),"[6]; 12 h, replicate 2",46% and 50%
same,Population Normal (%),"[6]; 12 h, replicate 2",63% and 56%
same,Population Pyknosed Nuclei (%),"[6]; 12 h, replicate 2",18% and 8%
same,Population Tubulin-Different-Phenotype (%),"[6]; 12 h, replicate 2",78% and 58%
same,Total Cell Count,"[6]; 12 h, replicate 2",111 and 87
same,Population Apoptotic (%),"[6]; 24 h, replicate 1",84% and 80%
same,Population Fragmented Nuclei (%),"[6]; 24 h, replicate 1",23% and 37%
same,Population Healthy Nuclei (%),"[6]; 24 h, replicate 1",52% and 50%
same,Population Hoechst High Intensity Objects (%),"[6]; 24 h, replicate 1",31% and 16%
same,Population Membrane Permeable-Phenotype (%),"[6]; 24 h, replicate 1",7%
same,Population Mitotic Cells (%),"[6]; 24 h, replicate 1",15% and 19%
same,Population Normal (%),"[6]; 24 h, replicate 1",68% and 83%
same,Population Pyknosed Nuclei (%),"[6]; 24 h, replicate 1",24% and 11%
same,Total Cell Count,"[6]; 24 h, replicate 1",319 and 221
same,Population Apoptotic (%),"[6]; 24 h, replicate 2",100% and 64%
same,Population Fragmented Nuclei (%),"[6]; 24 h, replicate 2",62% and 44%
same,Population Healthy Nuclei (%),"[6]; 24 h, replicate 2",36% and 33%
same,Population Hoechst High Intensity Objects (%),"[6]; 24 h, replicate 2",38%
same,Population Membrane Permeable-Phenotype (%),"[6]; 24 h, replicate 2",5% and 13%
same,Population Mitochondria Different-Phenotype (%),"[6]; 24 h, replicate 2",22% and 45%
same,Population Normal (%),"[6]; 24 h, replicate 2",61%
same,Population Tubulin-Different-Phenotype (%),"[6]; 24 h, replicate 2",27% and 72%
same,Total Cell Count,"[6]; 24 h, replicate 2",81 and 106
